Measurements as given in ChEMBL document CHEMBL1799960, “Diadenosine 5',5''-(boranated)polyphosphonate analogues as selective nucleotide pyrophosphatase/phosphodiesterase inhibitors” (J Med Chem, 2010).
Active and inactive are the calls of the source. No cut-off for these calls is given here.

Key:
Format in all cases: cell-based
Details in all cases: COS-7
[1] = target: T1, Ectonucleoside triphosphate diphosphohydrolase 1 (Homo sapiens) (UniProt P49961); assay: Inhibition of human NTPDase1 expressed in COS7 cells assessed as amount of inorganic phosphate released using ATP as the substrate at 100 uM after 15 mins by malachite green reagent method
T1 sequence (whole entry): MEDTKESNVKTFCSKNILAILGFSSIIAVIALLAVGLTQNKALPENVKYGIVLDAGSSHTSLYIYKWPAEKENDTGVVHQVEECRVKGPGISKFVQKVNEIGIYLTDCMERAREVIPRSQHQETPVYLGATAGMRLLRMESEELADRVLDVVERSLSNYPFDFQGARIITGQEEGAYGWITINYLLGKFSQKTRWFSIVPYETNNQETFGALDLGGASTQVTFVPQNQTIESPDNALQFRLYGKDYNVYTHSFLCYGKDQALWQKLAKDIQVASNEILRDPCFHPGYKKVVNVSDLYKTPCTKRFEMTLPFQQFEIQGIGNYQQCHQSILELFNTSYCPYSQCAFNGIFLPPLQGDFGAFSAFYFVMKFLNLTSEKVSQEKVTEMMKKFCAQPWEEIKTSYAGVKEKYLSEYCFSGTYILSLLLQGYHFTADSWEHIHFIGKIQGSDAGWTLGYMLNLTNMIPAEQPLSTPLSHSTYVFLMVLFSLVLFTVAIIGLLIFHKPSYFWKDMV
Summary of the method: (§1)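 Protein extracts of transfected COS-7 cells (ecto-5'-nucleotidase: 100 μM AMP substrate; NTPDases: 100 μM ATP) were preincubated 3 min at 37 °C in Tris-Ringer pH 7.3 with inhibitor at 100 μM final. After 15 min, malachite green stop; Pi read at 630 nm. Activity given as % of substrate-only control. Mean ± SD of three experiments in triplicate.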

[2] = target: T2, Ectonucleoside triphosphate diphosphohydrolase 3 (Homo sapiens) (UniProt O75355); assay: Inhibition of human NTPDase3 expressed in COS7 cells assessed as amount of inorganic phosphate released using ATP as the substrate at 100 uM after 15 mins by malachite green reagent method; summary of the method: as §1
T2 sequence (whole entry): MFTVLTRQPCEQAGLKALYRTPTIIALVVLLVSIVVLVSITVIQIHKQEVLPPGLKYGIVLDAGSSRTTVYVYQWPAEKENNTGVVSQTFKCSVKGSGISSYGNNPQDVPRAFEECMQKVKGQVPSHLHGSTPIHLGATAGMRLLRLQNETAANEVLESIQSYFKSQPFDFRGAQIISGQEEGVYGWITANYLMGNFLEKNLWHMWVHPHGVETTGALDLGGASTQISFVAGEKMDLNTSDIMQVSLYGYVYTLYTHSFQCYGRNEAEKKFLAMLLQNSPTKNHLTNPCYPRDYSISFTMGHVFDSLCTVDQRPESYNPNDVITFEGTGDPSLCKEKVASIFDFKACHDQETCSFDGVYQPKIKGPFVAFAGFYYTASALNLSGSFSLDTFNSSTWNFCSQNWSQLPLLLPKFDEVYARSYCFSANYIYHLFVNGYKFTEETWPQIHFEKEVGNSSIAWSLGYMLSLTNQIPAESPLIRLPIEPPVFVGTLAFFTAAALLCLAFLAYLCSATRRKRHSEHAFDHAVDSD

[3] = target: T3, Ectonucleotide pyrophosphatase/phosphodiesterase family member 3 (Homo sapiens) (UniProt O14638); assay: Inhibition of human NPP3 expressed in COS7 cells assessed as amount of inorganic phosphate released using ATP as the substrate at 100 uM after 15 mins by malachite green reagent method
T3 sequence (whole entry): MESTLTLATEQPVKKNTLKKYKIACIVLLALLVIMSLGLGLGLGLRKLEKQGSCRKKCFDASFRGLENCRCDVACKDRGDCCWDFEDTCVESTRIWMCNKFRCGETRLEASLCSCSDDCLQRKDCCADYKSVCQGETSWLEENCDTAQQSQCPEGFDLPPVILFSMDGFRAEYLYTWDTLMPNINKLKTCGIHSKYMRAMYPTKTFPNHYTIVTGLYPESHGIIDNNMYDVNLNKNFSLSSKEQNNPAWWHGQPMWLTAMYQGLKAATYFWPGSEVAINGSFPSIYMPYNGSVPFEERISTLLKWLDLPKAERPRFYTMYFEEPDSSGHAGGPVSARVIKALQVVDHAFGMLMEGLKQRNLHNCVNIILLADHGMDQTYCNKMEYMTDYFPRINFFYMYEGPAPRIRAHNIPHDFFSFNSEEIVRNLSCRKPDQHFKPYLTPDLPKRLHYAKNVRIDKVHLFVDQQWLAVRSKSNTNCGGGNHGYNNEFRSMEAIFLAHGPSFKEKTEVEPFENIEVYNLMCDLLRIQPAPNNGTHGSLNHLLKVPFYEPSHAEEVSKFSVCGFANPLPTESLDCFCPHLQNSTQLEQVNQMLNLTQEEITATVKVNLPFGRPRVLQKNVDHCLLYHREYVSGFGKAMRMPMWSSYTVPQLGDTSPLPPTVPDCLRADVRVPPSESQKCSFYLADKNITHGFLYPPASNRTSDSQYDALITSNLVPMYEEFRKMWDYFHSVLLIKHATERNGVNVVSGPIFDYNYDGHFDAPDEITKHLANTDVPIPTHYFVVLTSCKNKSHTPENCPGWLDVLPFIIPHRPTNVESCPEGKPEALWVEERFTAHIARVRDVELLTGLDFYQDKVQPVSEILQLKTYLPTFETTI

| Structure (SMILES) | inhibition [1] | inhibition [2] | inhibition [3] |
| --- | --- | --- | --- |
| BP(=O)(OP(=O)(O)CP(=O)(O)OC[C@H]1O[C@@H](n2cnc3c(N)ncnc32)C[C@@H]1O)OP(=O)(O)CP(=O)(O)OC[C@H]1O[C@@H](n2cnc3c(N)ncnc32)C[C@@H]1O | inactive | 10% | 65% |
| Nc1ncnc2c1ncn2[C@@H]1O[C@H](COP(=O)(O)CP(=O)(O)OP(=O)(O)CP(=O)(O)OC[C@H]2O[C@@H](n3cnc4c(N)ncnc43)[C@H](O)[C@@H]2O)[C@@H](O)[C@H]1O | inactive | 10% | 65% |
| Nc1ncnc2c1ncn2[C@H]1C[C@H](O)[C@@H](COP(=O)(O)CP(=O)(O)OP(=O)(O)CP(=O)(O)OC[C@H]2O[C@@H](n3cnc4c(N)ncnc43)C[C@@H]2O)O1 | inactive | 10% | 90% |
| BP(=O)(OP(=O)(O)CP(=O)(O)OC[C@H]1O[C@@H](n2cnc3c(N)ncnc32)[C@H](O)[C@@H]1O)OP(=O)(O)CP(=O)(O)OC[C@H]1O[C@@H](n2cnc3c(N)ncnc32)[C@H](O)[C@@H]1O | inactive | 10% | 90% |
